# Measurements from different studies.
# Protocols differ between the studies behind these lines.
# SIGMAR1: Sigma non-opioid intracellular receptor 1 (SIGMAR1, Homo sapiens, UniProt Q99720)
# OPRK1: Kappa-type opioid receptor (OPRK1, Homo sapiens, UniProt P41145)
# PPO3: PPO3 (Agaricus bisporus, UniProt C7FF04)
# HTR2A: 5-hydroxytryptamine receptor 2A (HTR2A, Homo sapiens, UniProt P28223)
# HRH4: Histamine H4 receptor (HRH4, Homo sapiens, UniProt Q9H3N8)
Structure (SMILES),target,effect on,action,method,notes,Ki
COc1ccc2c(ccn2CCCCN2CCc3cc(OC)c(OC)cc3C2)c1,SIGMAR1,ligand displacement,,radioligand,cell membranes,0.45 µM
Cn1cc(-c2ccncc2)c(-c2ccc(OCc3ccc4ccccc4n3)cc2)n1,"Vesicular acetylcholine transporter (SLC18A3, Homo sapiens, UniProt Q16572)",ligand displacement,,radioligand,,> 1 µM
Cc1ccc(CN(C)CC(=O)N2CCCN(Cc3ccc(Cl)cc3)CC2)c(Cl)c1,OPRK1,cell-free assay,,,,7.59 µM
N=C(N)N1CCC[C@H]1c1nc(-c2ccc(CCc3ccc(C(F)(F)F)cc3)c(C(F)(F)F)c2)no1,"Sphingosine kinase 1 (SPHK1, Homo sapiens, UniProt Q9NYA1)",enzyme activity,inhibitor,,,9 µM
CNC(=O)[C@@]12C[C@@H]1[C@@H](n1cnc3c(NC)nc(C#Cc4ccccc4)nc31)[C@H](O)[C@@H]2O,OPRK1,cell-free assay,,,,> 10 µM
COc1ccc(N=Nc2c(N)nc(N)nc2Cl)cc1,PPO3,enzyme activity,inhibitor,,,7.05 µM
O[C@H]1[C@H](n2cnc3c(NC(C4CCCCC4)C4CCCCC4)nc(Cl)nc32)[C@H]2C[C@@]2(CF)[C@H]1O,HTR2A,ligand displacement,,radioligand,,7 µM
O[C@@H]1[C@H](O)[C@@H]2C[C@@H]2[C@H]1n1cnc2c(NCC(c3ccccc3)c3ccccc3)nc(C#Cc3ccccc3)nc21,OPRK1,cell-free assay,,,,> 10 µM
CC1Cc2ccccc2N1C(=O)NCCCCN(C)[C@@H]1Cc2cccc3[nH]c(=O)n(c23)C1 (mixture of isomers),HTR2A,ligand displacement,,radioligand,,3.09 µM
CC(=O)Nc1ccc(N=Nc2c(N)nc(N)nc2Cl)cc1,PPO3,enzyme activity,inhibitor,,,7.84 µM
CNC(=O)[C@@]12C[C@@H]1[C@@H](n1cnc3c(NCCCO)nc(C#Cc4ccc(Cl)s4)nc31)[C@H](O)[C@@H]2O,OPRK1,cell-free assay,,,,> 10 µM
CCCn1nc(C(=O)N2CCCCC2)c2c1CCC(NCCc1ccncc1)C2 (centres unmarked),SIGMAR1,ligand displacement,,radioligand,,> 10 µM
O=C1NC(=O)C(c2ccccc2)(c2ccc(OCCCN3CCCCC3)cc2)N1 (centres unmarked),HRH4,ligand displacement,,radioligand,cell membranes,> 100 µM
CCCn1nc(C(=O)N2CCCCC2)c2c1CCC(N(C)Cc1ccc(F)cc1)C2 (centres unmarked),SIGMAR1,ligand displacement,,radioligand,,> 10 µM
Cc1nc2n(c(=O)c1CCN1CCC(C(=O)c3ccc(F)cc3)CC1)CCCC2,HTR2A,ligand displacement,,radioligand,cell membranes,0.00302 µM
CNC(=O)[C@@]12C[C@@H]1[C@@H](n1ccc3c(NC)ncnc31)[C@H](O)[C@@H]2O,OPRK1,cell-free assay,,,,> 10 µM
CCCn1nc(C(=O)N2CCCCC2)c2c1CCC(N1CCC(c3ccncc3)CC1)C2 (centres unmarked),SIGMAR1,ligand displacement,,radioligand,,> 10 µM
CNc1nc(C#Cc2ccccc2)nc2c1ncn2[C@H]1[C@H](O)[C@H](O)[C@@H]2C[C@@H]21,OPRK1,cell-free assay,,,,> 10 µM
Cc1ccc(C(C)C)cc1NC(=O)COC(=O)/C=C/c1ccccc1O,PPO3,enzyme activity,inhibitor,,,2.2 µM
CCOC(=O)[C@@]12C[C@@H]1[C@@H](n1cnc3c(NC)nc(C#Cc4ccc(Cl)s4)cc31)[C@H](O)[C@@H]2O,OPRK1,cell-free assay,,,,> 10 µM
CCOC(=O)[C@H](CCSC)NC(=O)c1ccc(C2CC2)c(Cc2ccc(F)cc2)n1,"Cannabinoid receptor 1 (CNR1, Homo sapiens, UniProt P21554)",ligand displacement,,radioligand,cell membranes,0.07 µM
Nc1nc(N)c(N=Nc2ccc([N+](=O)[O-])cc2)c(N)n1,PPO3,enzyme activity,inhibitor,,,4.62 µM
CCCn1nc(C(=O)N2CCCCC2)c2c1CCC(NCc1ccc(N3CCCCC3)cc1)C2 (centres unmarked),SIGMAR1,ligand displacement,,radioligand,,> 10 µM
Cc1nc2n(c(=O)c1CCNCCc1c[nH]c3ccccc13)CCCC2,HTR2A,ligand displacement,,radioligand,cell membranes,> 10 µM
CC[C@H](C)[C@H](NC(=O)[C@H](CCC(=O)O)NC(=O)[C@H](CC(=O)O)NC(=O)CNC(=O)[C@H](CC(C)C)NC(=O)[C@H](CCCNC(=N)N)NC(=O)[C@H](CCCNC(=N)N)NC(=O)[C@H](CC(C)C)NC(=O)CNC(=O)[C@H](CCC(N)=O)NC(=O)[C@@H](NC(=O)[C@H](CCSC)NC(=O)[C@H](Cc1c[nH]c2ccccc12)NC(=O)[C@@H](NC(=O)[C@H](CCC(=O)O)NC(=O)[C@@H]1CCCN1C(=O)[C@H](CCCNC(=N)N)NC(C)=O)[C@@H](C)CC)[C@@H](C)O)C(=O)N[C@@H](CC(N)=O)C(=O)N[C@@H](C)C(=O)N[C@@H](Cc1ccc(O)cc1)C(=O)N[C@@H](Cc1ccc(O)cc1)C(=O)N[C@@H](C)C(=O)N[C@@H](CCCNC(=N)N)C(N)=O,"Bcl-2-like protein 1 (BCL2L1, Homo sapiens, UniProt Q07817)",ligand displacement,,FP,,2.4 µM
CNc1nc(C#Cc2ccc(Cl)s2)nc2c1ncn2[C@@H]1O[C@H](C(=O)OC)[C@@H](O)[C@H]1O,OPRK1,cell-free assay,,,,> 10 µM
O=C(c1cccc(/N=N/c2cccc(OCCCN3CCCCC3)c2)c1)N1CCCC1,HRH4,ligand displacement,,radioligand,,> 10 µM
CNC(=O)[C@@]12C[C@@H]1[C@@H](n1cnc3c(NCc4cccc(Cl)c4)nc(C#Cc4ccccc4)nc31)[C@H](O)[C@@H]2O,OPRK1,cell-free assay,,,,> 10 µM
COc1ccccc1Oc1c(NS(=O)(=O)c2ccc(C(C)(C)C)cc2)nc(-c2ncccn2)nc1OCCO,"Hepatic sodium/bile acid cotransporter (SLC10A1, Homo sapiens, UniProt Q14973)",transporter uptake,inhibitor,,,145 µM
